Source: ChEMBL document CHEMBL1147714, “1,3,5-Trisubstituted aryls as highly selective PPARdelta agonists” (Bioorg Med Chem Lett, 2006)

What was measured:
[1] = target: T1, Peroxisome proliferator-activated receptor alpha (Homo sapiens, UniProt Q07869); assay: Effect on human PPARalpha transactivation in 293T cells; type: functional, cell-based
T1 sequence (Q07869 whole entry): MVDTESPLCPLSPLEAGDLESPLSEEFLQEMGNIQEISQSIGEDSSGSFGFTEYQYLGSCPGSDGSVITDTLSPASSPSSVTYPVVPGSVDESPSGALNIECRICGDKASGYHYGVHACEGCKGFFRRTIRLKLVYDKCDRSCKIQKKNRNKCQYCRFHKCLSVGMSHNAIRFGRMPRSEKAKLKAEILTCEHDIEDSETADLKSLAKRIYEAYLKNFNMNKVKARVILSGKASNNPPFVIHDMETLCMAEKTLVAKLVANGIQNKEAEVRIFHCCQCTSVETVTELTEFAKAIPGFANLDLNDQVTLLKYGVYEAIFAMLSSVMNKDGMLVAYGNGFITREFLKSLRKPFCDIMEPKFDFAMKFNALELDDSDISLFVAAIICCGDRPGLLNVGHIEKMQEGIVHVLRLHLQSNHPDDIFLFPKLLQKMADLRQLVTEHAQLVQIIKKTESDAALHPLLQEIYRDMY
Outline: (§1)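 293T cells transfected for 6 h (Fugene6) with a GAL4 DNA-binding domain–PPAR ligand-binding domain fusion plasmid and pG5-Luc reporter (5 GAL4-binding sites, TATA box, firefly luciferase). Compounds were then added at 1× final concentration in 1% DMSO for 18-20 h at 37 °C. Cells were lysed with Britelite for luciferase read-out.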

[2] = target: T2, Peroxisome proliferator-activated receptor gamma (Homo sapiens, UniProt P37231); assay: Effect on human PPARgamma transactivation in 293T cells; type: functional, cell-based
T2 sequence (P37231 whole entry): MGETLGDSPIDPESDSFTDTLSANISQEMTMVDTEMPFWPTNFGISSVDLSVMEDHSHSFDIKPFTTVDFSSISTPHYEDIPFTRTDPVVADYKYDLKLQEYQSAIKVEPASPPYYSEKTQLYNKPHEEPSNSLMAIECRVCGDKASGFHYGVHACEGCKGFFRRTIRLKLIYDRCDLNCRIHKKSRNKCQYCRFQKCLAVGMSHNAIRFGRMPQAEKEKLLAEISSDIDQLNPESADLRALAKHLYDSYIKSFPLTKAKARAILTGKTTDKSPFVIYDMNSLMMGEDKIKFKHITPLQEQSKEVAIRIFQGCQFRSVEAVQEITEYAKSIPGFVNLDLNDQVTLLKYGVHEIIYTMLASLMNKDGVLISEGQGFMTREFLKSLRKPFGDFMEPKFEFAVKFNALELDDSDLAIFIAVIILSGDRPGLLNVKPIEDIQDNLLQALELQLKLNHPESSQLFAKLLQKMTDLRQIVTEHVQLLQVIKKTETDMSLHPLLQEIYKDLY

[3] = target: T3, Peroxisome proliferator-activated receptor delta (Homo sapiens, UniProt Q03181); assay: Effect on human PPARdelta transactivation in 293T cells; type: functional, cell-based
T3 sequence (Q03181 whole entry): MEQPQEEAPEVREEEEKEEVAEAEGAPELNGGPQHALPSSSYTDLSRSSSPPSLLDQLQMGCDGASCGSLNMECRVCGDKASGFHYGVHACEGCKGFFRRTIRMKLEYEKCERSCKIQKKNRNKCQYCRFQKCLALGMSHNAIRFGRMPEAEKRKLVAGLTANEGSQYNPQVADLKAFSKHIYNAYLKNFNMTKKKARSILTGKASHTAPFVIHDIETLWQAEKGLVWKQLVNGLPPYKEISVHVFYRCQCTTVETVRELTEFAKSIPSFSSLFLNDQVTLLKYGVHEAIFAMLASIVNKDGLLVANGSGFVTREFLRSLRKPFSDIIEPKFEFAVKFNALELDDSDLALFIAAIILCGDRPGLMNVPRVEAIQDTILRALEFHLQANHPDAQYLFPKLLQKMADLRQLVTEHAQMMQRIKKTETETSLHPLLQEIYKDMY

Mus musculus = species on record: Mus musculus; assay: Stability in mouse liver microsome; type: ADME
Liver microsomes [4] = assay: Stability in rat liver microsome; type: ADME
Liver microsomes [5] = assay: Stability in human liver microsome; type: ADME
[6] = Bioavailability in mouse at 10 mg/kg, po; type: ADME, organism-based; details: in vivo
Outline: (§2)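 Mice received a single oral dose of 10 mpk, given as a suspension in 0.5% CMC. Bioavailability, Cmax and half-life were obtained from this pharmacokinetic study.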

[7] = Cmax in mouse at 10 mg/kg, po; type: ADME, organism-based; parameters: dose 10 mg/kg, route oral; details: in vivo; outline: as §2
[8] = Half life in mouse at 10 mg/kg, po; type: ADME, organism-based; parameters: dose 10 mg/kg, route oral; details: in vivo; outline: as §2
[9] = target: T4, Peroxisome proliferator-activated receptor gamma (Homo sapiens) (UniProt P37231); assay: Effect on human PPARgamma transactivation in 293T cells relative to rosiglitazone; type: functional, cell-based; outline: as §1
T4 sequence (whole entry): T2 sequence (P37231 whole entry)

| Compound | EC50 [1] [nM] | EC50 [2] [nM] | EC50 [3] [nM] | other results |
| --- | --- | --- | --- | --- |
| Cc1ccc(-c2cc(COc3ccc(OCC(=O)O)c(C)c3)cc(-c3ccc(C(F)(F)F)cc3)c2)cc1 | > 10000 | > 10000 | 70 |  |
| O=C(O)Cc1ccc(OCc2cc(-c3ccc(C(F)(F)F)cc3)cc(-c3ccc(C(F)(F)F)cc3)c2)c(Cl)c1 | > 10000 | > 10000 | 540 |  |
| O=C(O)COc1ccc(OCc2cc(-c3ccccc3)cc(-c3ccccc3)c2)cc1 | > 10000 | 1200 | 970 |  |
| Cc1cc(OCc2nc(-c3ccc(OC(F)(F)F)cc3)cc(-c3ccc(OC(F)(F)F)cc3)n2)ccc1OCC(=O)O | > 10000 | > 10000 | 90 |  |
| Cc1cc(OCc2cc(-c3ccc(OC(F)(F)F)cc3)cc(-c3ccc(C(F)(F)F)cc3)c2)ccc1OCC(=O)O | > 10000 | > 10000 | 60 |  |
| Cc1cc(OCc2ccc(-c3ccc(OC(F)(F)F)cc3)c(-c3ccc(OC(F)(F)F)cc3)c2)ccc1OCC(=O)O | > 10000 | > 10000 | > 10000 |  |
| Cc1cc(OCc2cc(-c3ccc(-c4ccccc4)cc3)cc(-c3ccc(C(F)(F)F)cc3)c2)ccc1OCC(=O)O | > 10000 | > 10000 | 60 |  |
| COc1ccc(-c2ccc(COc3ccc(OCC(=O)O)c(C)c3)cc2-c2ccc(OC)cc2)cc1 | > 10000 | > 10000 | > 10000 |  |
| Cc1cc(OCc2ccc(-c3ccc(C(F)(F)F)cc3)c(-c3ccc(C(F)(F)F)cc3)n2)ccc1OCC(=O)O | > 10000 | > 10000 | > 10000 |  |
| COc1ccc(-c2cc(COc3ccc(OCC(=O)O)c(C)c3)cc(-c3ccc(C(F)(F)F)cc3)c2)cc1 | > 10000 | > 10000 | 70 |  |
| Cc1cc(OCc2cc(-c3ccc(OC(F)(F)F)cc3)cc(-c3ccc(OC(F)(F)F)cc3)c2)ccc1OCC(=O)O | > 10000 | > 10000 | 30 |  |
| Cc1cc(OCc2cc(-c3ccc(Cl)cc3)cc(-c3ccc(Cl)cc3)c2)ccc1OCC(=O)O | > 10000 | > 10000 | 110 |  |
| COc1ccc(-c2cc(COc3ccc(OCC(=O)O)c(C)c3)nc(-c3ccc(OC)cc3)n2)cc1 | > 10000 | > 10000 | 210 |  |
| Cc1cc(OCc2cc(-c3ccc(C(F)(F)F)cc3)cc(-c3ccc(C(F)(F)F)cc3)c2)ccc1OCC(=O)O | > 10000 | > 10000 | 10 | Stability (Mus musculus): Stable; Stability (Liver microsomes [4]): Stable; Stability (Liver microsomes [5]): Stable; bioavailability [6]: > 50%; Cmax [7]: > 4 µM; half-life [8]: 3 h |
| Cc1cc(OCc2cc(-c3ccc(OC(F)(F)F)cc3)nc(-c3ccc(OC(F)(F)F)cc3)n2)ccc1OCC(=O)O | > 10000 | > 10000 | 40 | Stability (Mus musculus): Stable; Stability (Liver microsomes [4]): Stable; Stability (Liver microsomes [5]): Stable; bioavailability [6]: > 50%; Cmax [7]: > 4 µM; half-life [8]: 3 h |
| COc1ccc(-c2cc(-c3ccc(OC)cc3)nc(COc3ccc(OCC(=O)O)c(C)c3)n2)cc1 | > 10000 | > 10000 | 110 |  |
| Cc1cc(OCc2nc(-c3ccc(C(F)(F)F)cc3)cc(-c3ccc(C(F)(F)F)cc3)n2)ccc1OCC(=O)O | > 10000 | > 10000 | 40 |  |
| Cc1cc(OCc2cc(-c3ccc(C(F)(F)F)cc3)nc(-c3ccc(C(F)(F)F)cc3)n2)ccc1OCC(=O)O | > 10000 | > 10000 | 30 |  |
| COc1ccc(-c2cc(COc3ccc(OCC(=O)O)c(C)c3)cc(-c3ccc(OC)cc3)c2)cc1 | > 10000 | > 10000 | 350 |  |
| Cc1cc(OCc2cc(-c3ccc(C(F)(F)F)cc3)cc(-c3cccc(C(F)(F)F)c3)c2)ccc1OCC(=O)O | > 10000 | > 10000 | 560 |  |
| O=C(O)COc1ccc(OCc2cc(-c3ccc(C(F)(F)F)cc3)cc(-c3ccc(C(F)(F)F)cc3)c2)cc1 | 1640 | > 10000 | 110 |  |
| Cc1cc(OCc2cc(-c3ccc(N(C)C)cc3)cc(-c3ccc(N(C)C)cc3)c2)ccc1OCC(=O)O | > 10000 | > 10000 | 490 |  |
| Cc1cc(OCC(=O)O)ccc1OCc1cc(-c2ccc(C(F)(F)F)cc2)cc(-c2ccc(C(F)(F)F)cc2)c1 | 3330 | > 10000 | 70 |  |
| Cc1cc(OCc2cc(-c3ccccc3)cc(-c3ccccc3)c2)ccc1OCC(=O)O | > 10000 | 740 | 560 | Efficacy [9]: 30% |
| O=C(O)Cc1ccc(SCc2cc(-c3ccc(C(F)(F)F)cc3)cc(-c3ccc(C(F)(F)F)cc3)c2)c(Cl)c1 | > 10000 | > 10000 | 160 |  |
| Cc1cc(SCc2cc(-c3ccc(C(F)(F)F)cc3)cc(-c3ccc(C(F)(F)F)cc3)c2)ccc1OCC(=O)O | > 10000 | > 10000 | 30 |  |
| CC(C)(Oc1ccc(OCc2cc(-c3ccc(C(F)(F)F)cc3)cc(-c3ccc(C(F)(F)F)cc3)c2)cc1)C(=O)O | 730 | 370 | 50 |  |
